Reference: ChEMBL document CHEMBL4219025 (J Med Chem, 2018)
Active and inactive are the calls of the source. The rule behind the calls is not given here.

Assays:
[1] = target: T1, Protein cereblon/NAD-dependent protein deacetylase sirtuin-2 (Homo sapiens) (UniProt Q8IXJ6+Q96SW2); assay: Induction of cereblon-mediated Sirt2 degradation in human HeLa cells at 0.05 to 5 uM after 4 hrs by Western blot method; format: cell-based
Procedure, shortened: (§1)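 HeLa cells in DMEM high glucose with 10% FCS, 37 °C, 5% CO2; 2x10^5 cells per 6-well (endogenous Sirt1/Sirt2) or 2x10^4 EGFP-Sirt2-HeLa per 24-well. Cycloheximide applied before compound (5 µg/ml 6-well, 3 µg/ml 24-well); 4 h default incubation, DMSO controls. Lysed in reducing sample buffer, 10% SDS-PAGE, PVDF, rabbit anti-Sirt2/Sirt1/GAPDH 1:5000, ECL; background-subtracted band intensities normalized to mean control.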

[2] = target: T2, NAD-dependent protein deacetylase sirtuin-1 (Homo sapiens, UniProt Q96EB6); assay: Inhibition of recombinant human GST-tagged Sirt1 (133 to 747 residues) using Z-(Ac)Lys-AMC as substrate measured after 4 hrs by high-throughput fluorescence based assay
T2 sequence (Q96EB6 whole entry): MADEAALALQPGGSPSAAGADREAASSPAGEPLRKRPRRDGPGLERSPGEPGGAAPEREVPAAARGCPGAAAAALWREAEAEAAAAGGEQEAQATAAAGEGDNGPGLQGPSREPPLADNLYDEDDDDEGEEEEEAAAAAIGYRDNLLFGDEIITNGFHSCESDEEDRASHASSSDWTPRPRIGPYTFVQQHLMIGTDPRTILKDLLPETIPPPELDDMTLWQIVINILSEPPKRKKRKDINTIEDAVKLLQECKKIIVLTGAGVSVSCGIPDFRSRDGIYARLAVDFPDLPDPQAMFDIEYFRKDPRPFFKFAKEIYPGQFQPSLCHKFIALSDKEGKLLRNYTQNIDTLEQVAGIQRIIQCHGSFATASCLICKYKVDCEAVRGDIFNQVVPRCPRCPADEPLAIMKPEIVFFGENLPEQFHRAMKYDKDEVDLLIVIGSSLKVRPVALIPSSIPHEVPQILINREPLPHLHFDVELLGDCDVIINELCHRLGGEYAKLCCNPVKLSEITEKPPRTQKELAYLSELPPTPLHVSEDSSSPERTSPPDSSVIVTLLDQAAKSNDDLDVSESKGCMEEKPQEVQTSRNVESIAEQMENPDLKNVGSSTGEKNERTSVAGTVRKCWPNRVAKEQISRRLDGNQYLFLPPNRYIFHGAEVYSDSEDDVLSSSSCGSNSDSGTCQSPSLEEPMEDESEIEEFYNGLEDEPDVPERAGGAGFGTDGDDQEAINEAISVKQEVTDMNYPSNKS

[3] = target: T3, NAD-dependent protein deacetylase sirtuin-2 (Homo sapiens, UniProt Q8IXJ6); assay: Inhibition of recombinant human His10-tagged Sirt2 (56 to 356 residues) expressed in Escherichia coli BL21(DE3) using Z-(Ac)Lys-AMC as substrate measured after 4 hrs by high-throughput fluorescence based assay
T3 sequence (Q8IXJ6 whole entry): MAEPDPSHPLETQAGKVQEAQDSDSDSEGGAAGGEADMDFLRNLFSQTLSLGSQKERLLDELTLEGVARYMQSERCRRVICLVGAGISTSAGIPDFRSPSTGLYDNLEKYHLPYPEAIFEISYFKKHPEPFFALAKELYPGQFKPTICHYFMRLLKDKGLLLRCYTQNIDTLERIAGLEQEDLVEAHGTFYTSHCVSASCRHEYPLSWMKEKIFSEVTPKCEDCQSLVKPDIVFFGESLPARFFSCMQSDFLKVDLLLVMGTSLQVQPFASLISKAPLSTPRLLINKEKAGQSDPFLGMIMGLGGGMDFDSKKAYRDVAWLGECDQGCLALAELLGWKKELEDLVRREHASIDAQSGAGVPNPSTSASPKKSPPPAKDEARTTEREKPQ

[4] = target: T4, NAD-dependent protein deacetylase sirtuin-3, mitochondrial (Homo sapiens, UniProt Q9NTG7); assay: Inhibition of recombinant human His10-tagged Sirt3 (118 to 395 residues) expressed in Escherichia coli BL21(DE3) using Z-(Ac)Lys-AMC as substrate measured after 4 hrs by high-throughput fluorescence based assay
T4 sequence (Q9NTG7 whole entry): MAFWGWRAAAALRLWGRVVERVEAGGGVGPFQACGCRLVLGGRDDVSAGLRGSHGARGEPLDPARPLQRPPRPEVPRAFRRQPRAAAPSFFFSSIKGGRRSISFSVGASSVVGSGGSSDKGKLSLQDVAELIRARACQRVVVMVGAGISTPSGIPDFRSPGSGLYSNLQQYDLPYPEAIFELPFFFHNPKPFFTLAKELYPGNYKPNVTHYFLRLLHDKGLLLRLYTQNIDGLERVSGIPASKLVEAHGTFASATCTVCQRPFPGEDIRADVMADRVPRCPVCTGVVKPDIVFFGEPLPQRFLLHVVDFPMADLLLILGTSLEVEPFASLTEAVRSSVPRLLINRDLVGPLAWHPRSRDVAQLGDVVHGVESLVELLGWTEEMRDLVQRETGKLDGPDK

[5] = target: Protein cereblon/NAD-dependent protein deacetylase sirtuin-1 (Homo sapiens) (UniProt Q96EB6+Q96SW2); assay: Induction of cereblon-mediated Sirt1 degradation in human HeLa cells at 10 uM after 1 to 6 hrs by Western blot method; format: cell-based; procedure, shortened: as §1
[6] = target: T1, Protein cereblon/NAD-dependent protein deacetylase sirtuin-2 (Homo sapiens); assay: Induction of cereblon-mediated Sirt2 degradation in human HeLa cells at 10 uM after 1 to 6 hrs by Western blot method; format: cell-based; procedure, shortened: as §1
[7] = target: T1, Protein cereblon/NAD-dependent protein deacetylase sirtuin-2 (Homo sapiens); assay: Induction of cereblon-mediated EGFP-fused Sirt2 (unknown origin) degradation expressed in human HeLa cells at 10 uM after 4 hrs in presence of 2-(4,6-dimethylpyrimidin-2-ylthio)-N-(5-(3-((1-(2-methoxyethyl)-1H-1,2,3-triazol-4-yl)methoxy)benzyl)thiazol-2-yl)acetamide and proteosome inhibitor MG132 by Western blot method; format: cell-based; procedure, shortened: as §1
[8] = target: T1, Protein cereblon/NAD-dependent protein deacetylase sirtuin-2 (Homo sapiens); assay: Induction of cereblon-mediated Sirt2 degradation in human HeLa cells at 10 uM after 2 hrs by Western blot method; format: cell-based; procedure, shortened: as §1
[9] = target: T1, Protein cereblon/NAD-dependent protein deacetylase sirtuin-2 (Homo sapiens); assay: Induction of cereblon-mediated EGFP-fused Sirt2 (unknown origin) degradation expressed in human HeLa cells at 10 uM after 4 hrs by Hoechst 33342 staining-based fluorescent microscopic method; format: cell-based
Procedure, shortened: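 Live EGFP-Sirt2-expressing HeLa cells: 2x10^4 cells seeded on glass imaging dishes in complete medium overnight, treated with 10 μM compound for 4 h (DMSO controls), medium switched to phenol red-free DMEM, nuclei stained 0.5 µg/mL Hoechst 33342 for 5 min; confocal live imaging with 40× oil objective.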

[10] = target: T1, Protein cereblon/NAD-dependent protein deacetylase sirtuin-2 (Homo sapiens); assay: Induction of cereblon-mediated EGFP-fused Sirt2 degradation in human HeLa cells assessed as increase in tubulin acetlyation at 10 uM after 4 hrs by DAPI dye-based immunofluorescent microscopic analysis; format: cell-based
[11] = target: T1, Protein cereblon/NAD-dependent protein deacetylase sirtuin-2 (Homo sapiens); assay: Induction of cereblon-mediated Sirt2 degradation in human HeLa cells after 4 hrs by Western blot method; format: cell-based; procedure, shortened: as §1

T1 sequence (Q96SW2 whole entry, looked up, one chain of several): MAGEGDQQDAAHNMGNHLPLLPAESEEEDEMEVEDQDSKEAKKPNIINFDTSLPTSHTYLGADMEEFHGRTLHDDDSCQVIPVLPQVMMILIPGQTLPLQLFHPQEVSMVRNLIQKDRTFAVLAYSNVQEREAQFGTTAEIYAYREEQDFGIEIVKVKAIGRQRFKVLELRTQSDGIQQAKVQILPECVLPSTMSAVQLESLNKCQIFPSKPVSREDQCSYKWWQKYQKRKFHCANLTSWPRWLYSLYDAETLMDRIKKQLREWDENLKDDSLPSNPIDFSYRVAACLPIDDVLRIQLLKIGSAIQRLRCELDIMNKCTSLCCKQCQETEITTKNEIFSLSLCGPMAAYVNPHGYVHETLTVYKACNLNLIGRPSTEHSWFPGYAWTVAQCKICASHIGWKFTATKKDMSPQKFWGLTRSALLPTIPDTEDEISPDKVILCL
Protein cereblon/NAD-dependent protein deacetylase sirtuin-1 (Homo sapiens), sequence (Q96SW2 whole entry, looked up, one chain of several): as above

IC50 [2]	IC50 [3]	IC50 [4]	SMILES	further results
> 100 µM	2.4 µM	–	C#CCOc1cccc(Cc2cnc(NC(=O)CSc3nc(C)cc(C)n3)s2)c1	–
> 100 µM	0.16 µM	> 100 µM	Cc1cc(C)nc(SCC(=O)Nc2ncc(Cc3cccc(OCc4cn(Cc5ccccc5)nn4)c3)s2)n1	–
> 100 µM	–	–	Cc1cc(C)nc(SCC(=O)Nc2ncc(Cc3cccc4ccc(Cl)cc34)s2)n1	–
100 µM	–	> 100 µM	COCCn1cc(COc2cccc(Cc3cnc(NC(=O)CSc4nc(C)cc(C)n4)s3)c2)nn1	Activity [1]: inactive

More lines, now with the values behind:

SMILES	IC50 [2]	IC50 [3]	IC50 [4]	further results
O=C1CCC(N2C(=O)c3ccccc3C2=O)C(=O)N1 (stereo not given)	–	–	–	Activity [1]: inactive
Cc1cc(C)nc(SCC(=O)Nc2ncc(Cc3cccc4ccccc34)s2)n1	> 100 µM	–	> 100 µM	–
Cc1cc(C)nc(SCC(=O)Nc2ncc(Cc3cccc(OCc4cn(CCOCCOCCOCCOCCOCCOCCOCCOCCOCCOCCOCCNC(=O)CCCCC5SCC6NC(=O)NC65)nn4)c3)s2)n1 (stereo not given)	> 100 µM	0.31 µM	> 100 µM	–
Cc1cc(C)nc(SCC(=O)Nc2ncc(Cc3cccc(OCc4cn(CCCCNC(=O)COc5cccc6c5C(=O)N(C5CCC(=O)NC5=O)C6=O)nn4)c3)s2)n1 (stereo not given)	> 100 µM	0.25 µM	> 100 µM	Activity [5]: inactive; Activity [6]: Active; Activity [7]: inactive; Activity [8]: Active; Activity [9]: Active; Activity [10]: Active; Activity [11]: Dose-dependent effect
